Measurements from ChEMBL document CHEMBL2086265, “Design of inhibitors of Helicobacter pylori glutamate racemase as selective antibacterial agents: incorporation of imidazoles onto a core pyrazolopyrimidinedione scaffold to improve bioavailabilty” (Bioorg Med Chem Lett, 2012).
In brackets after ≈: the same amount, converted by molar mass.

What was measured:
[1] = Intrinsic clearance in human liver microsomes at 2 uM assessed per mg of protein; assay type: ADME, Microsome; details: read-out: CLH
[2] = Intrinsic clearance in mouse liver microsomes at 2 uM assessed per mg of protein; assay type: ADME, Microsome; details: read-out: CLH
[3] = tested on: Helicobacter pylori; assay: Antibacterial activity against wild type Helicobacter pylori 055; assay type: functional
[4] = molecular target: T1, Glutamate racemase (Helicobacter pylori J99, UniProt Q9ZLT0); assay: Inhibition of Helicobacter pylori J99 glutamate racemase
T1 sequence (Q9ZLT0 whole entry): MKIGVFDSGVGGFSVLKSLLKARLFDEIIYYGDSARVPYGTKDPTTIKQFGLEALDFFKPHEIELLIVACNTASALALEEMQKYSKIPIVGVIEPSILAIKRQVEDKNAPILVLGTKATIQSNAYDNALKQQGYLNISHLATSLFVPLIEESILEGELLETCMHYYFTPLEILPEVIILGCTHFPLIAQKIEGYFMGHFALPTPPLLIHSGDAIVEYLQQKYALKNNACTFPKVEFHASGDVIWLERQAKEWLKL
Procedure, shortened: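 The racemase was expressed from the murI gene of H. pylori J99 chromosomal DNA. IC50 was taken as the mean of duplicate determinations, using a method cited from earlier work.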

[5] = tested on: Helicobacter pylori; assay: Antibacterial activity against AcrAB-TolC efflux pump-dificient Helicobacter pylori; assay type: functional
[6] = tested on: Helicobacter pylori; assay: Ratio of MIC for wild type Helicobacter pylori 055 to MIC for AcrAB-TolC efflux pump-dificient Helicobacter pylori

Row | SMILES | microsomal CLint at 2 µM [1] | microsomal CLint at 2 µM [2] | MIC [3] | IC50 [4] | MIC [5] | Ratio [6]
1 | CC(=O)c1cc(-c2c3c(=O)n(C)c(=O)n(CC4CC4)c3nn2Cc2ccnc3ccc(Cl)cc23)n(C)c1 | 19 µL/min/mg | 53 µL/min/mg | 3 µg/mL (≈ 5.8 µM) | 39 nM | – | –
2 | Cn1cc(C#N)nc1-c1c2c(=O)n(C)c(=O)n(CC3CC3)c2nn1Cc1ccnc2ccc(Cl)cc12 | < 14 µL/min/mg | 87 µL/min/mg | 4 µg/mL (≈ 7.98 µM) | 87 nM | 2 µg/mL (≈ 3.99 µM) | –
3 | Cc1cc(C#N)oc1-c1c2c(=O)n(C)c(=O)n(CC3CC3)c2nn1Cc1ccnc2ccc(Cl)cc12 | 59 µL/min/mg | > 100 µL/min/mg | 1 µg/mL (≈ 2 µM) | 60 nM | 0.25 µg/mL (≈ 0.499 µM) | –
4 | CC(C)Cn1c(=O)n(C)c(=O)c2c(-c3cc(C#N)cn3C)n(Cc3ccnc4ccc(Cl)cc34)nc21 | 94 µL/min/mg | > 100 µL/min/mg | 4 µg/mL (≈ 7.97 µM) | 86 nM | – | –
5 | CC(C)Cn1c(=O)n(C)c(=O)c2c(-c3cncn3C)n(Cc3ccnc4ccc(Cl)cc34)nc21 | 17 µL/min/mg | > 100 µL/min/mg | 4 µg/mL (≈ 8.37 µM) | 170 nM | – | –
6 | Cc1oc(C#N)cc1-c1c2c(=O)n(C)c(=O)n(CC3CC3)c2nn1Cc1ccnc2ccc(Cl)cc12 | 38 µL/min/mg | 63 µL/min/mg | 2 µg/mL (≈ 3.99 µM) | 220 nM | 2 µg/mL (≈ 3.99 µM) | <=2
7 | Cc1c[nH]nc1-c1c2c(=O)n(C)c(=O)n(CC3CC3)c2nn1Cc1ccnc2ccc(Cl)cc12 | 20 µL/min/mg | > 100 µL/min/mg | 8 µg/mL (≈ 16.8 µM) | 220 nM | – | –
8 | Cn1cnnc1-c1c2c(=O)n(C)c(=O)n(CC3CC3)c2nn1Cc1ccnc2ccc(Cl)cc12 | < 14 µL/min/mg | 64 µL/min/mg | 8 µg/mL (≈ 16.8 µM) | 230 nM | – | –
9 | CC(C)Cn1c(=O)n(C)c(=O)c2c(-c3cccn3C)n(Cc3ccnc4ccc(Cl)cc34)nc21 | > 100 µL/min/mg | > 100 µL/min/mg | 18 µg/mL (≈ 37.7 µM) | 260 nM | – | –
10 | Cc1sc(N)nc1-c1c2c(=O)n(C)c(=O)n(CC3CC3)c2nn1Cc1ccnc2ccc(Cl)cc12 | 34 µL/min/mg | > 100 µL/min/mg | 8 µg/mL (≈ 15.7 µM) | 280 nM | – | –
11 | Cc1nc(N)sc1-c1c2c(=O)n(C)c(=O)n(CC3CC3)c2nn1Cc1ccnc2ccc(Cl)cc12 | < 14 µL/min/mg | 61 µL/min/mg | > 32 µg/mL | 740 nM | – | –
12 | Cn1ncnc1-c1c2c(=O)n(C)c(=O)n(CC3CC3)c2nn1Cc1ccnc2ccc(Cl)cc12 | 32 µL/min/mg | < 14 µL/min/mg | 8 µg/mL (≈ 16.8 µM) | 810 nM | 4 µg/mL (≈ 8.39 µM) | –
13 | Cc1nc[nH]c1-c1c2c(=O)n(C)c(=O)n(CC3CC3)c2nn1Cc1ccnc2ccc(Cl)cc12 | 92 µL/min/mg | > 100 µL/min/mg | 32 µg/mL (≈ 67.2 µM) | 900 nM | – | –
14 | Cn1cncc1-c1c2c(=O)n(CC#CCO)c(=O)n(CC3CC3)c2nn1Cc1ccnc2ccc(Cl)cc12 | > 100 µL/min/mg | > 100 µL/min/mg | 64 µg/mL (≈ 121 µM) | 54 nM | 16 µg/mL (≈ 30.2 µM) | –
15 | C=CCn1c(=O)c2c(-c3cncn3C)n(Cc3ccnc4ccc(Cl)cc34)nc2n(CC2CC2)c1=O | 25 µL/min/mg | 49 µL/min/mg | 1 µg/mL (≈ 1.99 µM) | 56 nM | 0.8 µg/mL (≈ 1.59 µM) | <=2
16 | CC#CCn1c(=O)c2c(-c3cncn3C)n(Cc3ccnc4ccc(Cl)cc34)nc2n(CC2CC2)c1=O | 47 µL/min/mg | 44 µL/min/mg | 8 µg/mL (≈ 15.6 µM) | 63 nM | 2 µg/mL (≈ 3.89 µM) | –

Row | SMILES | microsomal CLint at 2 µM [1] | microsomal CLint at 2 µM [2] | MIC [3] | IC50 [4] | MIC [5] | Ratio [6]
17 | CCn1c(=O)c2c(-c3cncn3C)n(Cc3ccnc4ccc(Cl)cc34)nc2n(CC2CC2)c1=O | < 14 µL/min/mg | 15 µL/min/mg | 4 µg/mL (≈ 8.16 µM) | 72 nM | 1 µg/mL (≈ 2.04 µM) | –
18 | Cn1cncc1-c1c2c(=O)n(C3CC3)c(=O)n(CC3CC3)c2nn1Cc1ccnc2ccc(Cl)cc12 | < 14 µL/min/mg | 6 µL/min/mg | 8 µg/mL (≈ 15.9 µM) | 79 nM | 2 µg/mL (≈ 3.98 µM) | –
19 | Cn1cncc1-c1c2c(=O)n(CC#CCN3CCOCC3)c(=O)n(CC3CC3)c2nn1Cc1ccnc2ccc(Cl)cc12 | > 100 µL/min/mg | > 100 µL/min/mg | 64 µg/mL (≈ 107 µM) | 170 nM | 16 µg/mL (≈ 26.7 µM) | –
20 | Cn1cc(C#N)cc1-c1c2c(=O)n(CC#CCn3cncn3)c(=O)n(CC3CC3)c2nn1Cc1ccnc2ccc(Cl)cc12 | > 100 µL/min/mg | > 100 µL/min/mg | 8 µg/mL (≈ 13.2 µM) | 13 nM | 16 µg/mL (≈ 26.4 µM) | –
21 | Cn1cc(C#N)cc1-c1c2c(=O)n(CC#CCN3CCOCC3)c(=O)n(CC3CC3)c2nn1Cc1ccnc2ccc(Cl)cc12 | > 100 µL/min/mg | > 100 µL/min/mg | 16 µg/mL (≈ 25.7 µM) | 51 nM | 4 µg/mL (≈ 6.42 µM) | –
22 | Cn1cc(C#N)cc1-c1c2c(=O)n(CC#N)c(=O)n(CC3CC3)c2nn1Cc1ccnc2ccc(Cl)cc12 | < 14 µL/min/mg | 96 µL/min/mg | 8 µg/mL (≈ 15.2 µM) | 55 nM | 1 µg/mL (≈ 1.9 µM) | –
23 | Cn1cc(C#N)cc1-c1c2c(=O)n(CC#CCO)c(=O)n(CC3CC3)c2nn1Cc1ccnc2ccc(Cl)cc12 | > 100 µL/min/mg | > 100 µL/min/mg | 32 µg/mL (≈ 57.8 µM) | 57 nM | 16 µg/mL (≈ 28.9 µM) | –
24 | Cn1cc(C#N)cc1-c1c2c(=O)n(C3CC3)c(=O)n(CC3CC3)c2nn1Cc1ccnc2ccc(Cl)cc12 | 30 µL/min/mg | 33 µL/min/mg | 2 µg/mL (≈ 3.8 µM) | 80 nM | 0.13 µg/mL (≈ 0.247 µM) | –
25 | Cn1cc(C#N)cc1-c1c2c(=O)n(CCO)c(=O)n(CC3CC3)c2nn1Cc1ccnc2ccc(Cl)cc12 | > 100 µL/min/mg | > 100 µL/min/mg | 64 µg/mL (≈ 121 µM) | 88 nM | 16 µg/mL (≈ 30.2 µM) | –
26 | Cn1cc(C#N)cc1-c1c2c(=O)n(CC#CCn3cccn3)c(=O)n(CC3CC3)c2nn1Cc1ccnc2ccc(Cl)cc12 | > 100 µL/min/mg | > 100 µL/min/mg | 8 µg/mL (≈ 13.2 µM) | 120 nM | 4 µg/mL (≈ 6.62 µM) | –
27 | Cn1cc(C#N)cc1-c1c2c(=O)n(CC#CCn3ccnc3)c(=O)n(CC3CC3)c2nn1Cc1ccnc2ccc(Cl)cc12 | 41 µL/min/mg | > 100 µL/min/mg | 64 µg/mL (≈ 106 µM) | 260 nM | 4 µg/mL (≈ 6.62 µM) | –
28 | Cn1cc(C#N)cc1-c1c2c(=O)n(CCn3cccn3)c(=O)n(CC3CC3)c2nn1Cc1ccnc2ccc(Cl)cc12 | > 100 µL/min/mg | > 100 µL/min/mg | 32 µg/mL (≈ 55.2 µM) | 470 nM | 32 µg/mL (≈ 55.2 µM) | –
29 | Cn1cc(C#N)cc1-c1c2c(=O)n(CCn3ccnn3)c(=O)n(CC3CC3)c2nn1Cc1ccnc2ccc(Cl)cc12 | > 100 µL/min/mg | > 100 µL/min/mg | 16 µg/mL (≈ 27.5 µM) | 670 nM | 16 µg/mL (≈ 27.5 µM) | –
30 | Cn1cc(C#N)nc1-c1c2c(=O)n(CC3CC3)c(=O)n(CC3CC3)c2nn1Cc1ccnc2ccc(Cl)cc12 | – | – | 2 µg/mL (≈ 3.7 µM) | 150 nM | 2 µg/mL (≈ 3.7 µM) | <=2
31 | Cn1cc(C#N)nc1-c1c2c(=O)n(C3CC3)c(=O)n(CC3CC3)c2nn1Cc1ccnc2ccc(Cl)cc12 | < 14 µL/min/mg | < 14 µL/min/mg | 8 µg/mL (≈ 15.2 µM) | 250 nM | 4 µg/mL (≈ 7.59 µM) | –
32 | CC(C)Cn1c(=O)n(C)c(=O)c2c(-c3cncn3C)n(Cc3cccc4ccccc34)nc21 | – | – | 4 µg/mL (≈ 9.04 µM) | 120 nM | – | –
